Columns and labels:
Rattus norvegicus [1] = experiment: Antiallergic activity in Sprague-Dawley CD rat assessed as inhibition of passive anaphylaxis-induced hind paw edema at 30 mg/kg, ip relative to control; assay type: functional; settings: route intraperitoneal; for inhibition in vivo at 30 mg/kg: Rattus norvegicus, Sprague-Dawley CD, ip
In short: (§1)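 Passive anaphylaxis (reaginic antibody) induced in rat hind paw: serum with reaginic antibody injected into left hind paw; antigen given intravenously 24 h later. Paw volume measured by mercury displacement; activity read as inhibition of paw edema versus controls. Test compounds given ip or po. Inhibition of 35% or more considered significant by Student's t test (p < 0.05).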

Rattus norvegicus [2] = experiment: Antiallergic activity in Sprague-Dawley CD rat assessed as inhibition of passive anaphylaxis-induced hind paw edema at 10 mg/kg, ip relative to control; assay type: functional; settings: route intraperitoneal; for inhibition in vivo at 10 mg/kg: Rattus norvegicus, Sprague-Dawley CD, ip; in short: as §1
Rattus norvegicus [3] = experiment: Antiallergic activity in Sprague-Dawley CD rat assessed as inhibition of passive anaphylaxis-induced hind paw edema at 100 mg/kg, po relative to control; assay type: functional; settings: for inhibition in vivo at 100 mg/kg: Rattus norvegicus, Sprague-Dawley CD, po; in short: as §1
Rattus norvegicus [4] = experiment: Antiallergic activity in Sprague-Dawley CD rat assessed as inhibition of passive anaphylaxis-induced hind paw edema at 30 mg/kg, po relative to control; assay type: functional; settings: for inhibition in vivo at 30 mg/kg: Rattus norvegicus, Sprague-Dawley CD, po; in short: as §1
[5] = Inhibition of beef heart PDE assessed as cyclic AMP level; design: species or system Bos taurus
In short: (§2)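 PDE from beef heart or guinea pig lung assayed by earlier-described methods; protein measured by Lowry method. IC50 taken from a plot of percent inhibition vs log inhibitor concentration, as the concentration giving 50% reduction in reaction velocity relative to uninhibited controls.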

[6] = Inhibition of guinea pig lung PDE assessed as cyclic AMP level; design: species or system Cavia porcellus; in short: as §2
Rattus norvegicus [7] = experiment: Antiallergic activity in Sprague-Dawley CD rat passive anaphylaxis model assessed as hind paw edema volume at 10 mg/kg, ip relative to control; assay type: functional; settings: route intraperitoneal; in short: as §1
Rattus norvegicus [8] = experiment: Antiallergic activity in Sprague-Dawley CD rat passive anaphylaxis model assessed as hind paw edema volume at 3 mg/kg, ip relative to control; assay type: functional; settings: route intraperitoneal; in short: as §1
Rattus norvegicus [9] = experiment: Antiallergic activity in Sprague-Dawley CD rat passive anaphylaxis model assessed as hind paw edema volume at 30 mg/kg, po relative to control; assay type: functional; in short: as §1
Rattus norvegicus [10] = experiment: Antiallergic activity in Sprague-Dawley CD rat passive anaphylaxis model assessed as hind paw edema volume at 10 mg/kg, po relative to control; assay type: functional; in short: as §1
Rattus norvegicus [11] = experiment: Antiallergic activity in Sprague-Dawley CD rat assessed as inhibition of passive anaphylaxis-induced hind paw edema at 3 mg/kg, ip relative to control; assay type: functional; design: Activity: scale not given: the % may be the effect or the level left; settings: route intraperitoneal; in short: as §1
Rattus norvegicus [12] = experiment: Antiallergic activity in Sprague-Dawley CD rat assessed as inhibition of passive anaphylaxis-induced hind paw edema at 10 mg/kg, po relative to control; assay type: functional; in short: as §1
Rattus norvegicus [13] = experiment: Drug metabolism in po dosed Sprague-Dawley CD rat passive anaphylaxis model assessed as 2-aminotropone level; assay type: ADME, organism-based; settings: in vivo
Rattus norvegicus [14] = experiment: Antiallergic activity in Sprague-Dawley CD rat passive anaphylaxis model assessed as hind paw edema volume at 5 mg/kg, ip relative to control; assay type: functional; settings: route intraperitoneal; in short: as §1
Rattus norvegicus [15] = experiment: Antiallergic activity in Sprague-Dawley CD rat passive anaphylaxis model assessed as hind paw edema volume at 2 mg/kg, ip relative to control; assay type: functional; settings: route intraperitoneal; in short: as §1
Rattus norvegicus [16] = experiment: Antiallergic activity in Sprague-Dawley CD rat passive anaphylaxis model assessed as hind paw edema volume at 3 mg/kg, po relative to control; assay type: functional; in short: as §1
Rattus norvegicus [17] = experiment: Antiallergic activity in Sprague-Dawley CD rat assessed as inhibition of passive anaphylaxis-induced hind paw edema at 5 mg/kg, ip relative to control; assay type: functional; settings: route intraperitoneal; in short: as §1
Rattus norvegicus [18] = experiment: Antiallergic activity in Sprague-Dawley CD rat assessed as inhibition of passive anaphylaxis-induced hind paw edema at 2 mg/kg, ip relative to control; assay type: functional; settings: route intraperitoneal; in short: as §1
Rattus norvegicus [19] = experiment: Antiallergic activity in Sprague-Dawley CD rat assessed as inhibition of passive anaphylaxis-induced hind paw edema at 3 mg/kg, po relative to control; assay type: functional; in short: as §1
Serum = experiment: Drug metabolism in serum of Sprague-Dawley CD rat passive anaphylaxis model at 0.23 mmol/kg, iv; assay type: ADME, cell-free
In short: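 Rats given an iv bolus of 0.23 mmol/kg. Serum separated by centrifugation and stored frozen. Drug-derived material in serum quantified over time by UV measurement of 2-aminotropone. For 14C-labelled ester (label in ethyl group or oxalyl carbonyls), radioactivity counted in 0.2 mL serum after tissue-solubiliser digestion and scintillation fluid addition.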

Cavia porcellus = organism: Cavia porcellus; experiment: Stimulation of guinea pig lung adenylate cyclase activity at 1 x 10^-4 M after 15 mins relative to control

Structure (SMILES)	inhibition in vivo at 30 mg/kg (Rattus norvegicus [1]) [%]	inhibition in vivo at 10 mg/kg (Rattus norvegicus [2]) [%]	inhibition in vivo at 100 mg/kg (Rattus norvegicus [3]) [%]	inhibition in vivo at 30 mg/kg (Rattus norvegicus [4]) [%]	also measured
NNC(=O)C(=O)Nc1cccccc1=O	78	64	78	41	
CCOC(=O)C(=O)Nc1cccc(OC)cc1=O	67	73	48	45	
CCOC(=O)C(=O)Nc1ccccc(N(C)C(=O)C(=O)OCC)c1=O	51	26	0	6	
CCOC(=O)C(=O)Nc1ccc(Cl)ccc1=O	27		25		
CCOC(=O)C(=O)Nc1c(Oc2ccccc2)ccccc1=O	0		20		
CCOC(=O)C(=O)Nc1ccccc(C)c1=O	60	40	34	6	
CCOC(=O)C(=O)Nc1ccccc(OC)c1=O	52	24	56	59	
Cn1c(=O)c2nc[nH]c2n(C)c1=O [THEOPHYLLINE]					IC50 [5]: 0.515 mM; IC50 [6]: 1.47 mM
CCOC(=O)C(=O)Nc1c(C)ccccc1=O	47		37	4	
CCOC(=O)C(=O)Nc1cc(OC)cccc1=O	8		53	31	
O=C(O)C(=O)Nc1cccccc1=O [listing 1 of 2 here]	77	89	62		inhibition (INH) (Rattus norvegicus [4]): 38%; Activity (Rattus norvegicus [7]): 0.12 mL; Activity (Rattus norvegicus [8]): 0.75 mL; Activity (Rattus norvegicus [9]): 0.88 mL; Activity (Rattus norvegicus [10]): 1.11 mL; Activity (Rattus norvegicus [11]): 35%; inhibition (INH) (Rattus norvegicus [12]): 38%; Drug metabolism (Rattus norvegicus [13]): metabolite_detected; IC50 [5]: 4.33 mM
O=C([O-])C(=O)Nc1cccccc1=O.[K+]					inhibition (INH) (Rattus norvegicus [1]): 75%; inhibition (INH) (Rattus norvegicus [2]): 70%; inhibition (INH) (Rattus norvegicus [3]): 68%; inhibition (INH) (Rattus norvegicus [4]): 53%; Activity (Rattus norvegicus [7]): 0.36 mL; Activity (Rattus norvegicus [14]): 0.69 mL; Activity (Rattus norvegicus [15]): 0.69 mL; Activity (Rattus norvegicus [9]): 0.44 mL; Activity (Rattus norvegicus [10]): 0.66 mL; Activity (Rattus norvegicus [16]): 0.61 mL; inhibition in vivo at 5 mg/kg (Rattus norvegicus [17]): 46%; inhibition in vivo at 2 mg/kg (Rattus norvegicus [18]): 46%; inhibition (INH) (Rattus norvegicus [12]): 31%; inhibition (INH) (Rattus norvegicus [19]): 35%; IC50 [5]: 5.1 mM; IC50 [6]: 5 mM
Nc1cccccc1=O					Drug metabolism (Serum): metabolite_detected
CCOC(=O)C(=O)Nc1ccccc(-c2ccccc2)c1=O	72	57	0		
CCOC(=O)C(=O)Nc1ccccc(N(C)S(=O)(=O)c2ccc(C)cc2)c1=O	32		0	3	
CCOC(=O)C(=O)Nc1ccccc(Br)c1=O	52		0		
O=C(O)C(=O)Nc1cccccc1=O [listing 2 of 2 here]					Activity (Cavia porcellus): 2%
